Assay results published in ChEMBL document CHEMBL1144441, “Identification of a novel cardenolide (2''-oxovoruscharin) from Calotropis procera and the hemisynthesis of novel derivatives displaying potent in vitro antitumor activities and high in vivo tolerance: structure-activity relationship analyses” (J Med Chem, 2005).

Assays:
CAKI-2 = experiment: In vitro cytotoxic activity against human CAKI-2 cancer cell lines after 3 days of culture; assay type: functional
Summary of the method: (§1)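 MTT overall-growth panel across 57 human cancer lines. Cells were plated for 24 h at 10 000–40 000 cells/mL, depending on cell type. Drugs were given at nine concentrations, 10^-9 to 10^-5 M in semilog steps, for 3 days. Absorbance was read at 570 nm with a 630 nm reference, in sextuplicate. Surviving cells are expressed as % of untreated control (100%).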

PANC-1 = experiment: In vitro cytotoxic activity against human Panc-1 cancer cell lines after 3 days of culture; assay type: functional; summary of the method: as §1
MDA-MB-231 = experiment: In vitro cytotoxic activity against human MDA-MB-231 cancer cell lines after 3 days of culture; assay type: functional; summary of the method: as §1
T-24 = experiment: In vitro cytotoxic activity against human T24 cancer cell lines after 3 days of culture; assay type: functional
Summary of the method: (§2)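 Human cancer cell lines, seeded 10 000–40 000 cells/mL and plated for 24 h, then exposed 72 h to nine drug concentrations from 10^-9 to 10^-5 M in semilog steps. Overall growth read by MTT reduction to formazan, absorbance at 570 nm (reference 630 nm). Sextuplicate wells; IC50 is the concentration reducing overall growth by 50% versus untreated control.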

ZR-75-1 = experiment: In vitro cytotoxic activity against human ZR-75-1 cancer cell lines after 3 days of culture; assay type: functional; summary of the method: as §2
[1] = In vitro cytotoxic activity against human Su.86.86 cancer cell lines after 3 days of culture; assay type: functional; summary of the method: as §2
LNCaP = experiment: In vitro cytotoxic activity against human LNCaP cancer cell lines after 3 days of culture; assay type: functional; summary of the method: as §1
LoVo [2] = experiment: Concentration required for 50% growth inhibition of human LoVo cancer cell lines after 3 days of culture; assay type: functional, cell-based; settings: 72 h
Summary of the method: (§3)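 MTT overall-growth assay on the five lines. Cells were plated for 24 h at 10 000–40 000 cells/mL, depending on cell type. Nine concentrations from 10^-9 to 10^-5 M in semilog steps were applied for 72 h. Formazan was read at 570 nm against a 630 nm reference, in sextuplicate. IC50 = concentration reducing overall growth by 50% versus untreated control.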

[3] = In vitro cytotoxic activity against human Hs 174.T cancer cell lines after 3 days of culture; assay type: functional; summary of the method: as §1
HT-29 = experiment: In vitro cytotoxic activity against human HT-29 cancer cell lines after 3 days of culture; assay type: functional; summary of the method: as §1
[4] = In vitro cytotoxic activity against human G361 cancer cell lines after 3 days of culture; assay type: functional; summary of the method: as §1
SK-MEL-28 = experiment: In vitro cytotoxic activity against human SKMEL-28 cancer cell lines after 3 days of culture; assay type: functional; summary of the method: as §2
U373 MG [5] = experiment: Concentration required for 50% growth inhibition of human U373 cancer cell lines after 3 days of culture; assay type: functional, cell-based, U-373MG ATCC; settings: 72 h; summary of the method: as §3
A549 [6] = experiment: In vitro cytotoxic activity against human A549 cancer cell lines after 3 days of culture; assay type: functional; summary of the method: as §1
H4 = experiment: In vitro cytotoxic activity against human H4 cancer cell lines after 3 days of culture; assay type: functional; summary of the method: as §1
HCT-15 [7] = experiment: In vitro cytotoxic activity against human HCT-15 cancer cell lines after 3 days of culture; assay type: functional; summary of the method: as §1
U-87 MG = experiment: In vitro cytotoxic activity against human U87MG cancer cell lines after 3 days of culture; assay type: functional, U-87MG ATCC; summary of the method: as §2
T98G = experiment: In vitro cytotoxic activity against human T98G cancer cell lines after 3 days of culture; assay type: functional; summary of the method: as §2
A204 = experiment: In vitro cytotoxic activity against human A204 cancer cell lines after 3 days of culture; assay type: functional; summary of the method: as §1
786-0 = experiment: In vitro cytotoxic activity against human 786-O cancer cell lines after 3 days of culture; assay type: functional; summary of the method: as §1
MIA PaCa-2 = experiment: In vitro cytotoxic activity against human MiaPaca-2 cancer cell lines after 3 days of culture; assay type: functional; summary of the method: as §1
A549 [8] = experiment: Concentration required for 50% growth inhibition of human A549 cancer cell lines after 3 days of culture; assay type: functional, cell-based; settings: A549, 72 h; summary of the method: as §3
[9] = In vitro cytotoxic activity against human SW1783 cancer cell lines after 3 days of culture; assay type: functional; summary of the method: as §2
Hs-578T = experiment: In vitro cytotoxic activity against human Hs 578.T cancer cell lines after 3 days of culture; assay type: functional; summary of the method: as §1
WiDr = experiment: In vitro cytotoxic activity against human WiDr cancer cell lines after 3 days of culture; assay type: functional; summary of the method: as §2
[10] = In vitro cytotoxic activity against human SK-LMS-1 cancer cell lines after 3 days of culture; assay type: functional; summary of the method: as §1
BXPC-3 = experiment: In vitro cytotoxic activity against human BxPC-3 cancer cell lines after 3 days of culture; assay type: functional; summary of the method: as §1
HT1197 = experiment: In vitro cytotoxic activity against human HT1197 cancer cell lines after 3 days of culture; assay type: functional; summary of the method: as §1
T47D = experiment: In vitro cytotoxic activity against human T-47D cancer cell lines after 3 days of culture; assay type: functional; summary of the method: as §2
FaDu = experiment: In vitro cytotoxic activity against human FaDu cancer cell lines after 3 days of culture; assay type: functional; summary of the method: as §1
Mus musculus = experiment: Maximum tolerated dose after intraperitoneal administration in mouse (period of 28 days); assay type: functional
Summary of the method: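 Healthy, non-tumour-bearing B6D2F1 mice given one acute intraperitoneal dose, three mice per dose group, doses 5, 10, 20, 40, 80, 120 and 160 mg/kg. Survival and body weight followed for 28 days after injection. MTD is the highest single dose causing no deaths over the period.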

[11] = In vitro cytotoxic activity against human HT144 cancer cell lines after 3 days of culture; assay type: functional; summary of the method: as §1
U373 MG [12] = experiment: In vitro cytotoxic activity against human U-373MG cancer cell lines after 3 days of culture; assay type: functional, U-373MG ATCC; summary of the method: as §2
[13] = In vitro cytotoxic activity against human SW1088 cancer cell lines after 3 days of culture; assay type: functional; summary of the method: as §2
[14] = In vitro cytotoxic activity against human Capan-2 cancer cell lines after 3 days of culture; assay type: functional; summary of the method: as §1
HT-1080 = experiment: In vitro cytotoxic activity against human HT1080 cancer cell lines after 3 days of culture; assay type: functional; summary of the method: as §1
[15] = Concentration required for 50% growth inhibition of human Hs 683 cancer cell lines after 3 days of culture; assay type: functional, cell-based; settings: 72 h; summary of the method: as §3
A-427 = experiment: In vitro cytotoxic activity against human A427 cancer cell lines after 3 days of culture; assay type: functional; summary of the method: as §1
ACHN = experiment: In vitro cytotoxic activity against human ACHN cancer cell lines after 3 days of culture; assay type: functional; summary of the method: as §1
DLD-1 = experiment: In vitro cytotoxic activity against human DLD-1 cancer cell lines after 3 days of culture; assay type: functional; summary of the method: as §1
[16] = In vitro cytotoxic activity against human Hs 729 cancer cell lines after 3 days of culture; assay type: functional; summary of the method: as §1
MES-SA = experiment: In vitro cytotoxic activity against human MES-SA cancer cell lines after 3 days of culture; assay type: functional; summary of the method: as §1
[17] = In vitro cytotoxic activity against human […] cancer cell lines after 3 days of culture; assay type: functional; summary of the method: as §1
[18] = In vitro cytotoxic activity against human Detroit 562 cancer cell lines after 3 days of culture; assay type: functional; summary of the method: as §1
[19] = In vitro cytotoxic activity against human 769-P cancer cell lines after 3 days of culture; assay type: functional; summary of the method: as §1
[20] = In vitro cytotoxic activity against human Hs 766.T cancer cell lines after 3 days of culture; assay type: functional; summary of the method: as §1
CFPAC-1 = experiment: In vitro cytotoxic activity against human CFPAC-1 cancer cell lines after 3 days of culture; assay type: functional; summary of the method: as §1
DU-145 = experiment: In vitro cytotoxic activity against human DU145 cancer cell lines after 3 days of culture; assay type: functional; summary of the method: as §1
A498 = experiment: In vitro cytotoxic activity against human A-498 cancer cell lines after 3 days of culture; assay type: functional; summary of the method: as §1
[21] = In vitro cytotoxic activity against human SCC-9 cancer cell lines after 3 days of culture; assay type: functional; summary of the method: as §1
Malme-3M = experiment: In vitro cytotoxic activity against human MALME-3M cancer cell lines after 3 days of culture; assay type: functional; summary of the method: as §1
[22] = In vitro cytotoxic activity against human SK-UT-1B cancer cell lines after 3 days of culture; assay type: functional; summary of the method: as §2
[23] = In vitro cytotoxic activity against human MCF7HTB-22 cancer cell lines after 3 days of culture; assay type: functional; summary of the method: as §1
[24] = In vitro cytotoxic activity against human AL-12T cancer cell lines after 3 days of culture; assay type: functional; summary of the method: as §1
HCT-15 [25] = experiment: Concentration required for 50% growth inhibition of human HCT-15 cancer cell lines after 3 days of culture; assay type: functional, cell-based; settings: HCT-15, 72 h; summary of the method: as §3
PC-3 = experiment: In vitro cytotoxic activity against human PC-3 cancer cell lines after 3 days of culture; assay type: functional; summary of the method: as §1
LoVo [26] = experiment: In vitro cytotoxic activity against human LoVo cancer cell lines after 3 days of culture; assay type: functional; summary of the method: as §1
[27] = biological target: Sodium/potassium-transporting ATPase subunit alpha-1 (Sus scrofa, UniProt P05024); experiment: In vitro inhibitory activity against porcine Na+/K+-ATPase
Summary of the method: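 Porcine cerebral cortex Na+/K+-ATPase (3 × 10-3 units), preincubated 30 min at 37 °C in 30 mM Tris-HCl pH 7.4, 5 mM MgCl2 with inhibitor (1 to 50 000 nM). ADP formation coupled via pyruvate kinase/lactate dehydrogenase, excess phosphoenolpyruvate, to NADH oxidation.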

[28] = In vitro cytotoxic activity against human Hs 683 cancer cell lines after 3 days of culture; assay type: functional; summary of the method: as §1
BT-20 = experiment: In vitro cytotoxic activity against human BT-20 cancer cell lines after 3 days of culture; assay type: functional; summary of the method: as §1
[29] = In vitro cytotoxic activity against human SW948 cancer cell lines after 3 days of culture; assay type: functional; summary of the method: as §2
[30] = In vitro cytotoxic activity against human C32 cancer cell lines after 3 days of culture; assay type: functional; summary of the method: as §1

SMILES: C[C@@H]1C[C@@]2(NC(=O)CS2)C2(O)O[C@@H]3C[C@@]4(CO)[C@@H](CC[C@@H]5[C@@H]4CC[C@]4(C)[C@@H](C6=CC(=O)OC6)CC[C@]54CO)C[C@H]3O[C@@H]2O1 (some centres not stated)
- Log IC50 (CAKI-2): -8.3
- Log IC50 (PANC-1): -8.3
- Log IC50 (MDA-MB-231): -8
- Log IC50 (T-24): -8.6
- Log IC50 (ZR-75-1): -7.4
- Log IC50 [1]: -8.6
- Log IC50 (LNCaP): -8.3
- IC50 (LoVo [2]): 10 nM
- Log IC50 [3]: -7.4
- Log IC50 (HT-29): -7.8
- Log IC50 [4]: -8.1
- Log IC50 (SK-MEL-28): -7.4
- IC50 (U373 MG [5]): 9 nM
- Log IC50 (A549 [6]): -8.1
- Log IC50 (H4): -7.5
- Log IC50 (HCT-15 [7]): -7.6
- Log IC50 (U-87 MG): -8.6
- Log IC50 (T98G): -8.2
- Log IC50 (A204): -8.2
- Log IC50 (786-0): -8.5
- Log IC50 (MIA PaCa-2): -7.5
- IC50 (A549 [8]): 8 nM
- Log IC50 [9]: -7.7
- Log IC50 (Hs-578T): -8.7
- Log IC50 (WiDr): -7.8
- Log IC50 [10]: -8
- Log IC50 (BXPC-3): -7.7
- Log IC50 (HT1197): -7.1
- Log IC50 (T47D): -8.4
- Log IC50 (FaDu): -8.1
- MTD (Mus musculus): 80 mg/kg
- Log IC50 [11]: -7.6
- Log IC50 (U373 MG [12]): -8.1
- Log IC50 [13]: -7
- Log IC50 [14]: -9
- Log IC50 (HT-1080): -7.4
- IC50 [15]: 3 nM
- Log IC50 (A-427): -7.6
- Log IC50 (ACHN): -8.2
- Log IC50 (DLD-1): -7.4
- Log IC50 [16]: -7.5
- Log IC50 (MES-SA): -7.8
- Log IC50 [17]: -8.7
- Log IC50 [18]: -8.3
- Log IC50 [19]: -8.3
- Log IC50 [20]: -7.4
- Log IC50 (CFPAC-1): -7.2
- Log IC50 (DU-145): -8.7
- Log IC50 (A498): -8.2
- Log IC50 [21]: -7.4
- Log IC50 (Malme-3M): -6.4
- Log IC50 [22]: -7.5
- Log IC50 [23]: -8.4
- Log IC50 [24]: -8.1
- IC50 (HCT-15 [25]): 24 nM
- Log IC50 (PC-3): -8.1
- Log IC50 (LoVo [26]): -8
- IC50 [27]: 75 nM
- Log IC50 [28]: -8.6
- Log IC50 (BT-20): -8.3
- Log IC50 [29]: -7.4
- Log IC50 [30]: -7.7
